Measured values: ChEMBL document CHEMBL1149534, “3-Arylamino-2H-1,2,4-benzothiadiazin-5-ol 1,1-dioxides as novel and selective CXCR2 antagonists” (Bioorg Med Chem Lett, 2007)
Values after ≈ are worked out from the molar mass of the structure shown. Blank lines part the entries; values can stand above or below the compound they belong to.

Assays:
[1] = target: T1, C-X-C chemokine receptor type 2 (Homo sapiens, UniProt P25025); experiment: Displacement of human recombinant [125I]IL8 from CXCR2 receptor expressed in CHO cells; assay type: cell-based
T1 sequence (P25025 whole entry): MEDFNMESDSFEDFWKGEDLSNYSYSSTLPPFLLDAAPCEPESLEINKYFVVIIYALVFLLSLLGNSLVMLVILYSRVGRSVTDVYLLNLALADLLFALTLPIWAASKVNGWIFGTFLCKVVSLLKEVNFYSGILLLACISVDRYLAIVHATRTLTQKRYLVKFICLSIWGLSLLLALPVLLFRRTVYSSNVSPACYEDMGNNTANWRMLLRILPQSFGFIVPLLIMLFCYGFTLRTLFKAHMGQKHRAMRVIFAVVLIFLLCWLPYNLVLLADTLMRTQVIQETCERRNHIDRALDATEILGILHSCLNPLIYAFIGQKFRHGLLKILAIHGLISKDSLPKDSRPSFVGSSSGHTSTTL
Outline: (§1)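 Membranes from CHO cells expressing CXCR1 or CXCR2, with ~0.25 nM human recombinant [125I]-IL-8 as radioligand, run in 96-well format. Values are the mean of three individual experiments.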

[2] = target: Beta-2 adrenergic receptor (Homo sapiens, UniProt P07550); experiment: Inhibition of adrenergic beta2 receptor
Sequence of Beta-2 adrenergic receptor (P07550 whole entry): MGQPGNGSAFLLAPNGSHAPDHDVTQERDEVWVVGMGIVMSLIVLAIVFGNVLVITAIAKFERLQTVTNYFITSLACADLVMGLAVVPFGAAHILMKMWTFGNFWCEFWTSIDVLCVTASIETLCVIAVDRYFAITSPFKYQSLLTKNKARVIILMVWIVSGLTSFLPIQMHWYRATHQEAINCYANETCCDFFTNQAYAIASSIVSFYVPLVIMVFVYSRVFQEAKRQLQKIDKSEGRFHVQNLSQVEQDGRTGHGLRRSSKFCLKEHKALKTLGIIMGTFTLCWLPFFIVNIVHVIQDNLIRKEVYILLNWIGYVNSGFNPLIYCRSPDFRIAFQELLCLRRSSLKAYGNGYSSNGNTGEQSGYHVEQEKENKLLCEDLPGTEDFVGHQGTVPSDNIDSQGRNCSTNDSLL

[3] = target: Interleukin-8 receptors, CXCR1/CXCR2 (Homo sapiens) (UniProt P25025+P25024); experiment: Ratio of IC50 for CXCR2 receptor to IC50 CXCR1 receptor; assay type: protein assay
Outline: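 Selectivity ratio from radioligand-binding IC50s at CXCR2 and CXCR1, using CHO-cell membranes expressing each receptor. Binding results are the mean of three individual experiments.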

[4] = target: T2, Adrenergic receptor alpha-1 (Homo sapiens, UniProt P35348+P25100+P35368); experiment: Inhibition of adrenergic alpha-1A receptor; assay type: protein assay
[5] = target: 5-hydroxytryptamine receptor 6 (Homo sapiens, UniProt P50406); experiment: Inhibition of 5HT6 receptor
[6] = Solubility in phosphate buffer at pH 7.4; assay type: physicochemical
Outline: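 Aqueous solubility measured in 0.05 M phosphate buffer, pH 7.4, containing 2% DMSO. High-throughput HPLC-based read-out.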

[7] = target: 5-hydroxytryptamine receptor 4 (Homo sapiens, UniProt Q13639); experiment: Inhibition of 5HT4A receptor
Sequence of 5-hydroxytryptamine receptor 4 (Q13639 whole entry): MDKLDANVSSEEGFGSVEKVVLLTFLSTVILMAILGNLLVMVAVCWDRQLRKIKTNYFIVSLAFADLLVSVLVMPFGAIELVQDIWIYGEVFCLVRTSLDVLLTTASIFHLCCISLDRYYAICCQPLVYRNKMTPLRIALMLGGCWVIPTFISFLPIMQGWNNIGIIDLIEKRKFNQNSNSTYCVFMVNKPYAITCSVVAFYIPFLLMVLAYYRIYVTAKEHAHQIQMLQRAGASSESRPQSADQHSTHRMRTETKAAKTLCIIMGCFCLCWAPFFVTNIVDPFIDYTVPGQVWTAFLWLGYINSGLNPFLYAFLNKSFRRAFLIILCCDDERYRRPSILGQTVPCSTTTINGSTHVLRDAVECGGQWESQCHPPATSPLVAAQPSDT

[8] = target: T3, C-X-C chemokine receptor type 1 (Homo sapiens, UniProt P25024); experiment: Displacement of human recombinant [125I]IL8 from CXCR1 receptor expressed in CHO cells; assay type: cell-based; outline: as §1
T3 sequence (P25024 whole entry): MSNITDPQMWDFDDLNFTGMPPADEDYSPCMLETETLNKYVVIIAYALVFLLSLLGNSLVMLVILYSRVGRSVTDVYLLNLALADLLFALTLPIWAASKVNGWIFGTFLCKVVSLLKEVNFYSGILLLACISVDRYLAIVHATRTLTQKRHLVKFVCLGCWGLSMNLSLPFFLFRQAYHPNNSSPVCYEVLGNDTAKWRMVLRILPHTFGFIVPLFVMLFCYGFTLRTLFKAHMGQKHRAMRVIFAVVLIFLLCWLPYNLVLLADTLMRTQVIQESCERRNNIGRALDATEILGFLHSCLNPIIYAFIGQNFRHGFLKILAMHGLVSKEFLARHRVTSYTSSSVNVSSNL

Adenosine receptor A2a = Adenosine receptor A2a (Homo sapiens, UniProt P29274); experiment: Inhibition of adenosine A2a receptor
[9] = target: 5-hydroxytryptamine receptor 2C (Homo sapiens, UniProt P28335); experiment: Inhibition of 5HT2C receptor
Sequence of 5-hydroxytryptamine receptor 2C (P28335 whole entry): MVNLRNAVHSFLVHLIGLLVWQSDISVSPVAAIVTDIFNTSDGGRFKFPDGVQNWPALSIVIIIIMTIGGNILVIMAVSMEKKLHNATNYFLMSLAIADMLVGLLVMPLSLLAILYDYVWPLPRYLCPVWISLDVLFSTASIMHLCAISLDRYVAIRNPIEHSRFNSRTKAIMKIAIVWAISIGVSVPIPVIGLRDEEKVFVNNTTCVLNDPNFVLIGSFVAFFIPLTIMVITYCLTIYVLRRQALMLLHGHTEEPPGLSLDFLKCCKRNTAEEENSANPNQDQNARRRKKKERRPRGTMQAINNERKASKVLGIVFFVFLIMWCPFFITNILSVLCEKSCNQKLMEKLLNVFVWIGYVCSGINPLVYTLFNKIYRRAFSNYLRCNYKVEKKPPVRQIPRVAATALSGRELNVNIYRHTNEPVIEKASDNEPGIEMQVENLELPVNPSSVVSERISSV

[10] = target: Plasminogen activator inhibitor 1 (Homo sapiens, UniProt P05121); experiment: Inhibition of PAI1
[11] = target: T1, C-X-C chemokine receptor type 2; experiment: Antagonist activity at CXCR2 receptor expressed in CHOK1 cells assessed as human IL8-induced calcium mobilization by FLIPR; assay type: functional, cell-based, CHO-K1
Outline: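 Cells grown 24 h, loaded with Fluo-4 AM calcium dye, then exposed to compound at […] for 10 min at 37 °C. Ca2+ mobilization read on FLIPR as percent of maximal IL-8 response. IC50 taken as concentration giving 50% inhibition of the maximal IL-8 response.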

Histamine H3 receptor = Histamine H3 receptor (Homo sapiens, UniProt Q9Y5N1); experiment: Inhibition of histamine H3 receptor
[12] = target: 5-hydroxytryptamine receptor 1A (Homo sapiens, UniProt P08908); experiment: Inhibition of 5HT1A receptor
Sequence of 5-hydroxytryptamine receptor 1A (P08908 whole entry): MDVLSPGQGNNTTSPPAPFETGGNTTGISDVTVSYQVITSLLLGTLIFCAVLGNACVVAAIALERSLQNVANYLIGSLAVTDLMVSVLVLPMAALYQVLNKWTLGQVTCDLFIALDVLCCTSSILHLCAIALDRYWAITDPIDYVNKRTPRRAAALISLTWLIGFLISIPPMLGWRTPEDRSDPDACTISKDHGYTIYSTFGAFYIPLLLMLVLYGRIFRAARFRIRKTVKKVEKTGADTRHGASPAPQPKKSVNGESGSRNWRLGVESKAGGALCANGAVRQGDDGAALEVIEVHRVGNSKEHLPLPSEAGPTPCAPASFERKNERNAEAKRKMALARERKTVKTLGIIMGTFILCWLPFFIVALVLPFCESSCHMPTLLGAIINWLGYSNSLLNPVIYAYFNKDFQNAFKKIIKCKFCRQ

[13] = target: T2, Adrenergic receptor alpha-1; experiment: Inhibition of adrenergic A1 receptor; assay type: protein assay
[14] = target: Beta-1 adrenergic receptor (Homo sapiens, UniProt P08588); experiment: Inhibition of adrenergic beta-1 receptor
Sequence of Beta-1 adrenergic receptor (P08588 whole entry): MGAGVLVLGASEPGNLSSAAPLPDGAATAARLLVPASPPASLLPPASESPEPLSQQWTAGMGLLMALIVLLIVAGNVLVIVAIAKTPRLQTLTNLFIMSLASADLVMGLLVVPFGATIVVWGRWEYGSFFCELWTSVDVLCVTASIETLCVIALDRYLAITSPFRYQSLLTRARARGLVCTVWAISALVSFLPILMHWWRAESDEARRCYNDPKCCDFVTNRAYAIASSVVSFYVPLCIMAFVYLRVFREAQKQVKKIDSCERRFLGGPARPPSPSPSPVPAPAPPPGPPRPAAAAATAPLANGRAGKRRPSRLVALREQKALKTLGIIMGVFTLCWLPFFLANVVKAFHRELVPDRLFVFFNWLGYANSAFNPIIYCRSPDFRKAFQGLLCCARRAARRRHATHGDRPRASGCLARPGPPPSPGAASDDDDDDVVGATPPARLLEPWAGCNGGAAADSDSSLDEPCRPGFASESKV

Histamine H1 receptor = Histamine H1 receptor (Homo sapiens, UniProt P35367); experiment: Inhibition of histamine H1 receptor
[15] = target: 5-hydroxytryptamine receptor 7 (Homo sapiens, UniProt P34969); experiment: Inhibition of 5HT7 receptor
Sequence of 5-hydroxytryptamine receptor 7 (P34969 whole entry): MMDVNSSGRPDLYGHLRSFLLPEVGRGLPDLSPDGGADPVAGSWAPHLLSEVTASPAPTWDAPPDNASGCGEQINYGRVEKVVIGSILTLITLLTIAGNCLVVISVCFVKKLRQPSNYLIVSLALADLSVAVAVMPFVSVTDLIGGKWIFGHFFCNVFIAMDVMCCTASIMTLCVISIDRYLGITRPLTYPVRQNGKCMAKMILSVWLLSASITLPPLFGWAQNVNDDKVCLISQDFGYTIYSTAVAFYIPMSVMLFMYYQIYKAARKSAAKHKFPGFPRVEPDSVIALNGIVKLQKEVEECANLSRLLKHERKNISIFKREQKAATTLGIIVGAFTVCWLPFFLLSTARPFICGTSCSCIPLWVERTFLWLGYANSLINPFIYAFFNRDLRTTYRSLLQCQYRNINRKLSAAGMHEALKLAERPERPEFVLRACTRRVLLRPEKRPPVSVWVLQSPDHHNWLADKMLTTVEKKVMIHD

D(2) dopamine receptor = D(2) dopamine receptor (Homo sapiens, UniProt P14416); experiment: Inhibition of dopamine D2 receptor
Sequence of D(2) dopamine receptor (P14416 whole entry): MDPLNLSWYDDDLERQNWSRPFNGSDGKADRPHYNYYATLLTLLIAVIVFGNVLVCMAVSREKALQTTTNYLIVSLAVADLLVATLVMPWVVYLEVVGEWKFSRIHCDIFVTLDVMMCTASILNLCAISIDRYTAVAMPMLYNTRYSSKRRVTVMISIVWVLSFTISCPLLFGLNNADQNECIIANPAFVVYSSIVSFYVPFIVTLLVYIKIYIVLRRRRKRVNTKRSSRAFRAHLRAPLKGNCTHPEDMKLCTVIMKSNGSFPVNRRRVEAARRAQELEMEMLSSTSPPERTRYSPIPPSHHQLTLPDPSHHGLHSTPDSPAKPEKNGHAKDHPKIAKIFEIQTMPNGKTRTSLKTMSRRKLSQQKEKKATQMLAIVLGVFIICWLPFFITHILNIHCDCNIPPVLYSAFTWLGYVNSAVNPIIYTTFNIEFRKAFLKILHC

D(3) dopamine receptor = D(3) dopamine receptor (Homo sapiens, UniProt P35462); experiment: Inhibition of dopamine D3 receptor
[16] = target: 5-hydroxytryptamine receptor 1D (Homo sapiens, UniProt P28221); experiment: Inhibition of 5HT1D receptor
Sequence of 5-hydroxytryptamine receptor 1D (P28221 whole entry): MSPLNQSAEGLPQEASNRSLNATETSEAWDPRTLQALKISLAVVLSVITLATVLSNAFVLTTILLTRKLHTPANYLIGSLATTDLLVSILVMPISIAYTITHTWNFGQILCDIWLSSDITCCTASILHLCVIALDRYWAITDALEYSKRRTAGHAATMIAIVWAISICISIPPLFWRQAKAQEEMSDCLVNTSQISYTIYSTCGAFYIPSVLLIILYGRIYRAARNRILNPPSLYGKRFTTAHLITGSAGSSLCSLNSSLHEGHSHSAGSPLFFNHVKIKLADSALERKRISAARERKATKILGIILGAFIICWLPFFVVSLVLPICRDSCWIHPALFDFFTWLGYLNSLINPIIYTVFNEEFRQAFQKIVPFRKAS

[17] = target: 5-hydroxytryptamine receptor 1B (Homo sapiens, UniProt P28222); experiment: Inhibition of 5HT1B receptor
Sequence of 5-hydroxytryptamine receptor 1B (P28222 whole entry): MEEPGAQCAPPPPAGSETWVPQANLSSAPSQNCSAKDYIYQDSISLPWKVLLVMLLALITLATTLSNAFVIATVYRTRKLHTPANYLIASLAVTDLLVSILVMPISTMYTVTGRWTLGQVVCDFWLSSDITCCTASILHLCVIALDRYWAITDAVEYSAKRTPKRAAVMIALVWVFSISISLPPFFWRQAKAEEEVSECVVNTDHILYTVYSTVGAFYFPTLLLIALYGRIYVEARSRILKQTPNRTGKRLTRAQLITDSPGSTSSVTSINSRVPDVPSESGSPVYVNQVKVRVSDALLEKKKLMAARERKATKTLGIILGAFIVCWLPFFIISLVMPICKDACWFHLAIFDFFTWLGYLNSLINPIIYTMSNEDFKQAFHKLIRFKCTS

[18] = target: Mitogen-activated protein kinase 14 (Homo sapiens, UniProt Q16539); experiment: Inhibition of P38alpha
Sequence of Mitogen-activated protein kinase 14 (Q16539 whole entry): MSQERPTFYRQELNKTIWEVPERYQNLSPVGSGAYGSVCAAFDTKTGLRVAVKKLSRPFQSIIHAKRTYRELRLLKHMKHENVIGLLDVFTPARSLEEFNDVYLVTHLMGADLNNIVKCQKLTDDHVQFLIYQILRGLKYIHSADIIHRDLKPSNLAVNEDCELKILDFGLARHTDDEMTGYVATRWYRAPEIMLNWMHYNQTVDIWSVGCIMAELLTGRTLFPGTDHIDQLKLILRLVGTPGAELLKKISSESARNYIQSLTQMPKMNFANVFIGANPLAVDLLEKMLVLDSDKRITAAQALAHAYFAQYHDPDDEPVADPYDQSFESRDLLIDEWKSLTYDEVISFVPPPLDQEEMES

P2Y purinoceptor 1 = P2Y purinoceptor 1 (Homo sapiens, UniProt P47900); experiment: Inhibition of P2Y1 receptor
Sequence of P2Y purinoceptor 1 (P47900 whole entry): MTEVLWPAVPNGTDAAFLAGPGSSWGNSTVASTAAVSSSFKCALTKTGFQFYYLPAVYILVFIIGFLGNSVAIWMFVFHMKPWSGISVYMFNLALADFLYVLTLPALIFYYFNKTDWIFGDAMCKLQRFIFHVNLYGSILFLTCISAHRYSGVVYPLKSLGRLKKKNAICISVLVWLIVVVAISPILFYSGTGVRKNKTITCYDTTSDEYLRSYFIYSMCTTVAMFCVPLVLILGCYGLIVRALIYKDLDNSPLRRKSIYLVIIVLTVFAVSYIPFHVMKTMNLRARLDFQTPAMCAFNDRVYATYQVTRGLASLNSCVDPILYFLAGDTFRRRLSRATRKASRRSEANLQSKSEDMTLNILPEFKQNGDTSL

Cytochrome P450 1A2 = Cytochrome P450 1A2 (Homo sapiens, UniProt P05177); experiment: Inhibition of human CYP1A2; assay type: ADME
[19] = Volume of distribution at steady state in rat at 1.6 mg/kg, iv and 3.2 mg/kg, po; assay type: ADME, organism-based; conditions: in vivo, read-out: Vdss
[20] = Half life in rat at 1.6 mg/kg, iv and 3.2 mg/kg, po; assay type: ADME, organism-based; conditions: in vivo
[21] = Clearance in rat at 1.6 mg/kg, iv and […] mg/kg, po; assay type: ADME, organism-based; conditions: in vivo
Cytochrome P450 2D6 = Cytochrome P450 2D6 (Homo sapiens, UniProt P10635); experiment: Inhibition of human CYP2D6; assay type: ADME
Cytochrome P450 2C9 = Cytochrome P450 2C9 (Homo sapiens, UniProt P11712); experiment: Inhibition of human CYP2C9
Cytochrome P450 3A4 = Cytochrome P450 3A4 (Homo sapiens, UniProt P08684); experiment: Inhibition of human CYP3A4; assay type: ADME
[22] = Bioavailability in rat at 3.2 mg/kg, po; assay type: ADME, organism-based; conditions: in vivo

Structure (SMILES): O=S1(=O)N=C(NC2CCCC2)Nc2c(O)cc(Cl)cc21
IC50 [1]: 20 µM

Structure (SMILES): O=[N+]([O-])c1cc(O)c2c(c1)S(=O)(=O)N=C(Nc1ccccc1Oc1ccccc1)N2
IC50 [2]: > 25 µM | Ratio IC50 [3]: < 100 | IC50 [4]: 1 µM | IC50 [5]: > 7.9 µM | solubility [6]: 2 µM (≈ 0.853 µg/mL) | IC50 [7]: > 25 µM | IC50 [8]: 7.6 µM | IC50 (Adenosine receptor A2a): 25 µM | IC50 [9]: > 10 µM | IC50 [10]: 7.9 µM | IC50 [11]: 0.49 µM | IC50 (Histamine H3 receptor): > 3.2 µM | IC50 [12]: > 3.2 µM | IC50 [1]: 0.054 µM | IC50 [13]: > 25 µM | IC50 [14]: > 25 µM | IC50 (Histamine H1 receptor): > 10 µM | IC50 [15]: 25 µM | IC50 (D(2) dopamine receptor): > 3.2 µM | IC50 (D(3) dopamine receptor): > 3.2 µM | IC50 [16]: > 3.2 µM | IC50 [17]: > 3.2 µM | IC50 [18]: 25 µM | IC50 (P2Y purinoceptor 1): > 25 µM

Structure (SMILES): O=S1(=O)N=C(Nc2ccccc2Br)Nc2c(O)cc(Br)cc21
IC50 [1]: 0.07 µM

Structure (SMILES): O=S1(=O)N=C(Nc2ccccc2Br)Nc2c(O)ccc(Cl)c21
IC50 [1]: 0.48 µM

Structure (SMILES): O=[N+]([O-])c1cc(O)c2c(c1)S(=O)(=O)N=C(Nc1ccccc1Br)N2
Ratio IC50 [3]: < 100 | solubility [6]: 233 µM (≈ 96.3 µg/mL) | IC50 [8]: 3.2 µM | IC50 [11]: 0.6 µM | IC50 [1]: 0.026 µM

Structure (SMILES): O=S1(=O)N=C(Nc2cccc(Br)c2)Nc2c(O)cc(Cl)cc21
IC50 [1]: 6.1 µM

Structure (SMILES): O=S1(=O)N=C(Nc2ccccc2Oc2ccccc2)Nc2c(O)cc(Cl)cc21
Ratio IC50 [3]: < 100 | solubility [6]: < 1 µM | IC50 [8]: 20 µM | IC50 [11]: 0.32 µM | IC50 [1]: 0.054 µM

Structure (SMILES): O=S1(=O)N=C(Nc2ccccc2Cl)Nc2c(O)cccc21
IC50 [1]: 5.2 µM

Structure (SMILES): Cc1ccccc1NC1=NS(=O)(=O)c2cc(Cl)cc(O)c2N1
IC50 [1]: 0.39 µM

Structure (SMILES): O=S1(=O)N=C(Nc2ccccc2Br)Nc2c(O)ccc(F)c21
IC50 [1]: 3 µM

Structure (SMILES): O=[N+]([O-])c1cc(O)c2c(c1)S(=O)(=O)N=C(Nc1ccccc1Cl)N2
IC50 (Cytochrome P450 1A2): > 25 µM | Vd [19]: 0.53 L/kg | half-life [20]: 2 h | Ratio IC50 [3]: < 100 | solubility [6]: 188 µM (≈ 69.3 µg/mL) | clearance [21]: 23 mL/min/kg | IC50 [8]: 12 µM | IC50 (Cytochrome P450 2D6): > 25 µM | IC50 [11]: 1.1 µM | IC50 [1]: 0.081 µM | IC50 (Cytochrome P450 2C9): 0.6 µM | IC50 (Cytochrome P450 3A4): > 25 µM | bioavailability [22]: 5%

Structure (SMILES): Cc1cc(O)c2c(c1)S(=O)(=O)N=C(Nc1ccccc1Br)N2
IC50 [1]: 0.28 µM

Structure (SMILES): O=S1(=O)N=C(Nc2ccccc2N2CCOCC2)Nc2c(O)cc(Cl)cc21
IC50 [1]: > 30 µM

Structure (SMILES): O=S1(=O)N=C(Nc2ccccc2)Nc2c(O)cc(Cl)cc21
IC50 [1]: 2.4 µM

Structure (SMILES): O=S1(=O)N=C(Nc2ccccc2Br)Nc2c(O)cc(Cl)cc21
Ratio IC50 [3]: < 100

The next lines start with the values.

IC50 [1]: 1.6 µM
Structure (SMILES): O=S1(=O)NC(Nc2c(F)cccc2Br)=Nc2c(O)cc(Cl)cc21

IC50 [1]: 3.9 µM
Structure (SMILES): O=S1(=O)N=C(Nc2cc(F)ccc2Br)Nc2c(O)cc(Cl)cc21

IC50 [1]: 5.1 µM
Structure (SMILES): O=S1(=O)NC(Nc2ccc(Br)cc2)=Nc2c(O)cc(Cl)cc21

IC50 [1]: 0.25 µM
Structure (SMILES): COc1ccccc1NC1=Nc2c(O)cc(Cl)cc2S(=O)(=O)N1

solubility [6]: 31 µM (≈ 12.5 µg/mL) | IC50 [8]: 13 µM | IC50 [11]: 0.4 µM | IC50 [1]: 0.064 µM
Structure (SMILES): O=S1(=O)NC(Nc2ccccc2Br)=Nc2c(O)cc(Cl)cc21

IC50 [1]: > 30 µM
Structure (SMILES): O=S1(=O)NC(NCc2ccccc2Cl)=Nc2c(O)cc(Cl)cc21

IC50 [1]: 0.83 µM
Structure (SMILES): O=S1(=O)NC(Nc2ccccc2C(F)(F)F)=Nc2c(O)cc(Cl)cc21

IC50 [1]: 0.36 µM
Structure (SMILES): O=S1(=O)NC(Nc2ccccc2Br)=Nc2c(O)cc(F)cc21

IC50 [1]: 15 µM
Structure (SMILES): CC[C@@H](C)NC1=Nc2c(O)cc(Cl)cc2S(=O)(=O)N1

IC50 [1]: 4.5 µM
Structure (SMILES): CC(=O)c1ccccc1NC1=Nc2c(O)cc(Cl)cc2S(=O)(=O)N1

IC50 [1]: 0.12 µM
Structure (SMILES): O=S1(=O)N=C(Nc2ccc(F)cc2Br)Nc2c(O)cc(Cl)cc21

IC50 [1]: 0.23 µM
Structure (SMILES): O=S1(=O)NC(Nc2ccccc2-c2ccccc2)=Nc2c(O)cc(Cl)cc21

solubility [6]: 160 µM (≈ 60.2 µg/mL) | IC50 [8]: 13 µM | IC50 [11]: 0.46 µM | IC50 [1]: 0.064 µM
Structure (SMILES): O=S1(=O)NC(Nc2cccc(F)c2Cl)=Nc2c(O)cc(Cl)cc21

IC50 [1]: 8 µM
Structure (SMILES): O=S1(=O)NC(NCc2ccccc2)=Nc2c(O)cc(Cl)cc21

IC50 [1]: 0.74 µM
Structure (SMILES): O=S1(=O)N=C(Nc2ccccc2F)Nc2c(O)cc(Cl)cc21

IC50 [1]: > 30 µM
Structure (SMILES): O=C(O)c1ccccc1NC1=Nc2c(O)cc(Cl)cc2S(=O)(=O)N1

Ratio IC50 [3]: < 100
Structure (SMILES): O=S1(=O)N=C(Nc2cccc(F)c2Cl)Nc2c(O)cc(Cl)cc21

IC50 [1]: 0.93 µM
Structure (SMILES): O=S1(=O)NC(Nc2ccccc2OC(F)(F)F)=Nc2c(O)cc(Cl)cc21

Ratio IC50 [3]: < 100 | solubility [6]: 68 µM (≈ 24.4 µg/mL) | IC50 [8]: 24 µM | IC50 [11]: 0.52 µM | IC50 [1]: 0.092 µM
Structure (SMILES): O=S1(=O)N=C(Nc2ccccc2Cl)Nc2c(O)cc(Cl)cc21
